Assays:
P2Y purinoceptor 12 [1] = target: T1, P2Y purinoceptor 12 (Homo sapiens, UniProt Q9H244); experiment: Displacement of [3H]PSB0413 from human platelet P2Y12 receptor
In short: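 Membranes from outdated human blood-bank platelets (4-5 days post-donation), washed, centrifuged, homogenized, stored at -80 °C. 100 µg protein incubated with 5 nM [³H]PSB-0413 in 50 mM Tris-HCl pH 7.4 for 1 h at rt, then filtered over GF/B. Nonspecific binding with 1 mM ADP. Screen at 10 µM. Ki from curves of 6-7 concentrations over 3 log units. At least three experiments in triplicate.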

P2Y purinoceptor 12 [2] = target: T1, P2Y purinoceptor 12; experiment: Displacement of [3H]PSB0413 from human platelet P2Y12 receptor at 10 uM
In short: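 Human platelet membranes (100 µg protein) incubated with 5 nM [3H]PSB-0413 and test compound at 10 µM in 50 mM Tris-HCl pH 7.4 for 1 h at rt, then filtered over GF/B. Nonspecific binding defined with 1 mM ADP; result expressed as % inhibition of radioligand binding.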

[3] = Cytotoxicity against human 1539 cells at 0.1 uM after 72 hrs to 144 hrs by MTT assay; format: functional
In short: (§1)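 1321N1 astrocytoma and 1539 melanoma cells grown in DMEM with 10% FCS and penicillin/streptomycin at 37 °C, 5% CO2. Seeded at 2000 cells/well for 24 h, then medium replaced and compound added from 10 mM DMSO stocks (final DMSO 1%). Incubation 72-144 h, then MTT (5 mg/mL stock) for 1 h. Formazan dissolved in DMSO, A570 read against 690 nm reference. Viability relative to 1% DMSO wells; triplicates, 3-8 experiments.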

[4] = Cytotoxicity against human 1321N1 cells at 1 uM after 72 hrs to 144 hrs by MTT assay; format: functional; in short: as §1
[5] = Cytotoxicity against human 1539 cells at 100 uM after 72 hrs to 144 hrs by MTT assay; format: functional; in short: as §1
[6] = Cytotoxicity against human 1539 cells at 1 uM after 72 hrs to 144 hrs by MTT assay; format: functional; in short: as §1
[7] = Cytotoxicity against human 1321N1 cells at 0.1 uM after 72 hrs to 144 hrs by MTT assay; format: functional; in short: as §1
[8] = Cytotoxicity against human 1321N1 cells at 100 uM after 72 hrs to 144 hrs by MTT assay; format: functional; in short: as §1
[9] = Toxicity in po dosed rat; format: organism-based; conditions: in vivo
Homo sapiens [10] = organism: Homo sapiens; experiment: Selectivity for human platelet P2Y12 receptor over human P2X4 receptor
Homo sapiens [11] = organism: Homo sapiens; experiment: Selectivity for human platelet P2Y12 receptor over human P2Y1 receptor
Homo sapiens [12] = organism: Homo sapiens; experiment: Selectivity for human platelet P2Y12 receptor over human P2Y4 receptor
Homo sapiens [13] = organism: Homo sapiens; experiment: Selectivity for human platelet P2Y12 receptor over human P2Y2 receptor
Homo sapiens [14] = organism: Homo sapiens; experiment: Selectivity for human platelet P2Y12 receptor over human P2X2 receptor
[15] = Cytotoxicity against human 1321N1 cells after 72 hrs to 144 hrs by MTT assay; format: functional, cell-based
In short: (§2)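 Cells grown in DMEM with 10% fetal calf serum, penicillin and streptomycin at 37 °C, 5% CO₂. Seeded at 2000 cells/well, 24 h, then medium renewed and compounds added (DMSO stocks; final DMSO 1%) at 0.1, 1 and 100 µM, or full dose-inhibition curves. Exposure 72-144 h. MTT 1 h, crystals dissolved in DMSO, absorbance 570 nm (reference 690 nm). Viability relative to 1% DMSO wells. Triplicates, 3-8 experiments.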

[16] = Cytotoxicity against human 1539 cells after 72 hrs to 144 hrs by MTT assay; format: functional, cell-based; in short: as §2
P2Y purinoceptor 12 [17] = target: T1, P2Y purinoceptor 12; experiment: Antagonist activity at P2Y12 receptor expressed in human astrocytoma cells assessed as right shift of concentration response curve; format: functional, cell-based

T1 sequence (Q9H244 whole entry): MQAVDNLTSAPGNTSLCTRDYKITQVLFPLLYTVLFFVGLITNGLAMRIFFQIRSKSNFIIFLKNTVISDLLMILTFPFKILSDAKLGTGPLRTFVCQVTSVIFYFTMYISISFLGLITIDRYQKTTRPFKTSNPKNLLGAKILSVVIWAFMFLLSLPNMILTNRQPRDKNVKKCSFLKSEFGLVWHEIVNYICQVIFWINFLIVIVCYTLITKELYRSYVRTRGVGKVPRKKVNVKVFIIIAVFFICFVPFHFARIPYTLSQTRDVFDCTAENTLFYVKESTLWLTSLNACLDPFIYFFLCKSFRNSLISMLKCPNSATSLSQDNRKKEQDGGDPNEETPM

SMILES	Ki (P2Y purinoceptor 12 [1]) [µM]	inhibition (P2Y purinoceptor 12 [2]) [%]	also measured
Cc1cc(O)c2c(c1)C(=O)c1cc(O)cc(O)c1C2=O [EMODIN]	> 10	5	
Nc1c(S(=O)(=O)O)cc(Nc2ccc(O)cc2)c2c1C(=O)c1ccccc1C2=O	10	50	
Cc1cc(O)c2c(c1)C(=O)c1cccc(O)c1C2=O [CHRYSOPHANOL]	> 10	13	
Nc1ccccc1Nc1cc(S(=O)(=O)O)c(N)c2c1C(=O)c1ccccc1C2=O	> 10	37	
Cc1cc(O)c2c(c1)Cc1cc(O)cc(O)c1C2=O [EMODIN ANTHRONE]	> 10	1	
Cc1cc(C)c(Nc2cc(S(=O)(=O)O)c(N)c3c2C(=O)c2ccccc2C3=O)c(C)c1 [ACID BLUE 129]	> 10	30	
COc1cccc2c1C(=O)c1c(O)c3c(c(O)c1C2=O)C[C@@](O)(C(=O)CO)C[C@@H]3O[C@H]1C[C@H](N)[C@H](O)[C@H](C)O1 [DOXORUBICIN]	> 10	7	
Nc1c(S(=O)(=O)O)cc(Nc2ccccc2O)c2c1C(=O)c1ccccc1C2=O	10	45	
COc1cc(O)c2c(c1)C(=O)c1cc(C)cc(O)c1C2=O [PHYSCION]	> 10	7	
Nc1c(S(=O)(=O)[O-])cc(Nc2ccc(Cl)cc2)c2c1C(=O)c1ccccc1C2=O.[Na+]			Activity [3]: 99%; Activity [4]: 116%; Activity [5]: 129%; Activity [6]: 95%; Activity [7]: 117%; Activity [8]: 120%
Nc1ccc(-c2ccc(N)c3c2C(=O)c2ccccc2C3=O)c2c1C(=O)c1ccccc1C2=O			LD50 [9]: > 5000 mg/kg
CN(C)[C@@H]1C(O)=C(C(N)=O)C(=O)[C@@]2(O)C(O)=C3C(=O)c4c(O)ccc(Cl)c4[C@@](C)(O)[C@H]3C[C@@H]12 [CHLORTETRACYCLINE]	> 10	6	
CC(=O)Nc1ccc(Nc2cc(S(=O)(=O)O)c(N)c3c2C(=O)c2ccccc2C3=O)cc1	> 10	4	
Nc1ccc(Nc2cc(S(=O)(=O)O)c(N)c3c2C(=O)c2ccccc2C3=O)cc1	> 10	30	
Nc1c(S(=O)(=O)O)cc(Nc2ccc(Nc3ccccc3)c(C(=O)O)c2)c2c1C(=O)c1ccccc1C2=O	0.021		
Nc1c(S(=O)(=O)O)cc(Nc2ccc(Nc3ncccn3)c(S(=O)(=O)O)c2)c2c1C(=O)c1ccccc1C2=O			fold change (FC) (Homo sapiens [10]): 100; fold change (FC) (Homo sapiens [11]): 100; fold change (FC) (Homo sapiens [12]): 100; fold change (FC) (Homo sapiens [13]): 100; fold change (FC) (Homo sapiens [14]): 100

SMILES	Ki (P2Y purinoceptor 12 [1]) [µM]	inhibition (P2Y purinoceptor 12 [2]) [%]	also measured
O=C1c2cccc(O)c2C(=O)c2c(O)cc(CO)cc21 [ALOE-EMODIN]	> 10	2	
Nc1c(S(=O)(=O)O)cc(NCCc2ccccc2)c2c1C(=O)c1ccccc1C2=O	> 10	16	
COC(=O)c1cc(O)c2c(c1)C(=O)c1cccc(O)c1C2=O [RHEIN METHYLESTER]	> 10	2	
Cc1cc(C)c(Nc2cc(S(=O)(=O)O)c(N)c3c2C(=O)c2ccccc2C3=O)c(C)c1N	> 10	35	
COc1ccc(CCNc2cc(S(=O)(=O)O)c(N)c3c2C(=O)c2ccccc2C3=O)cc1OC	> 10	23	
CN(C)[C@@H]1C(O)=C(C(N)=O)C(=O)[C@@]2(O)C(O)=C3C(=O)c4c(O)cccc4[C@@](C)(O)[C@H]3C[C@@H]12 [TETRACYCLINE]	> 10	2	
O=c1[nH]cc(F)c(=O)[nH]1 [FLUOROURACIL]			EC50 [15]: 53.2 µM; EC50 [16]: 5.71 µM
O=C1c2c(O)cccc2C([C@@H]2O[C@H](CO)[C@@H](O)[C@H](O)[C@H]2O)c2cc(CO)cc(O)c21 (some centres undefined) [ALOIN]	> 10	2	
Nc1c(S(=O)(=O)O)cc(NCc2ccccc2)c2c1C(=O)c1ccccc1C2=O	> 10	11	
Cc1cc(O)c2c(c1)C(=O)c1cc(O[C@@H]3OC[C@](O)(CO)[C@H]3O)cc(O)c1C2=O [FRANGULIN B]	> 10	4	
Nc1c(S(=O)(=O)O)cc(Nc2ccc(Nc3ccccc3)c(S(=O)(=O)O)c2)c2c1C(=O)c1ccccc1C2=O			Kb (P2Y purinoceptor 12 [17]): 0.0004 µM; pKb (P2Y purinoceptor 12 [17]): 9.4
Nc1c(S(=O)(=O)[O-])cc(Nc2cccc3ccccc23)c2c1C(=O)c1ccccc1C2=O.[Na+]	> 10	25	Activity [3]: 96%; Activity [4]: 126%; Activity [5]: 89%; Activity [6]: 95%; Activity [7]: 114%; Activity [8]: 116%
Cc1cc(O)c2c(c1)C(=O)c1cc(O[C@@H]3O[C@@H](C)[C@H](O)[C@@H](O)[C@H]3O)cc(O)c1C2=O [FRANGULIN A]	> 10	4	
Nc1c(S(=O)(=O)O)cc(Nc2cccc([N+](=O)[O-])c2)c2c1C(=O)c1ccccc1C2=O	> 10	17	
O=C1c2c(O)ccc(O)c2C(=O)c2c(NCCNCCO)ccc(NCCNCCO)c21 [MITOXANTRONE]	> 10		
Nc1c(S(=O)(=O)O)cc(Nc2ccc(Nc3ncccn3)cc2)c2c1C(=O)c1ccccc1C2=O	10	57	
